Results: ChEMBL document CHEMBL4371016, “Proline- and Arginine-Rich Peptides as Flexible Allosteric Modulators of Human Proteasome Activity” (J Med Chem, 2019)
Calls of active or inactive are those of the source. The rule behind the calls is not given here. Residues, ends and D or L forms follow the SMILES beside them.

Key:
[1] = molecular target: T1, Proteasome Macropain subunit MB1 (Homo sapiens) (UniProt P28074); assay: Positive allosteric modulation of latent human erythrocytes 20S proteasome chymotrypsin like activity up to 10 uM using LFP as substrate measured every 2 mins up to 60 mins by fluorescence assay
T1 sequence (whole entry): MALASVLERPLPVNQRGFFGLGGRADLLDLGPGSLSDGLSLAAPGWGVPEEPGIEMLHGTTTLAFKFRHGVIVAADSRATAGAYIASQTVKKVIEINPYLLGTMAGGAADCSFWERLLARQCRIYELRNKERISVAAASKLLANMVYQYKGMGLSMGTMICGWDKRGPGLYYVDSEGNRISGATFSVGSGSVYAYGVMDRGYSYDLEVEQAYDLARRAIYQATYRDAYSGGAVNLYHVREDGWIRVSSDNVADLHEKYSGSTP

[2] = molecular target: T1, Proteasome Macropain subunit MB1 (Homo sapiens); assay: Negative allosteric modulation of SDS-activated human erythrocytes 20S proteasome chymotrypsin like activity up to 10 uM using LFP as substrate measured every 2 mins up to 60 mins by fluorescence assay
[3] = molecular target: T1, Proteasome Macropain subunit MB1 (Homo sapiens); assay: Positive allosteric modulation of latent human erythrocytes 20S proteasome chymotrypsin like activity up to 10 uM using LFP as substrate measured every 2 mins up to 60 mins by fluorescence assay
[4] = molecular target: Proteasome Macropain subunit (Homo sapiens) (UniProt P49721); assay: Negative allosteric modulation of SDS-activated human erythrocytes 20S proteasome trypsin like activity at 10 uM using Boc-LRR-AMC as substrate measured every 2 mins up to 60 mins by fluorescence assay
Proteasome Macropain subunit (Homo sapiens), sequence (P49721 whole entry): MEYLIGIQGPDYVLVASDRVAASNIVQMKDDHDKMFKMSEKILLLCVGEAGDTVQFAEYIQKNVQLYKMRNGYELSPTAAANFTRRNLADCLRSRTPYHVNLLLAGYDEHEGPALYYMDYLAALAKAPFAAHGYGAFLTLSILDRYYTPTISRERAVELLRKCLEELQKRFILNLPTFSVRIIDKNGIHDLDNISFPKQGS

[5] = molecular target: T2, Proteasome component C5 (Homo sapiens) (UniProt P20618); assay: Negative allosteric modulation of SDS-activated human erythrocytes 20S proteasome caspase like activity at lower concentration using Z-LLE-AMC as substrate measured every 2 mins up to 60 mins by fluorescence assay
T2 sequence (whole entry): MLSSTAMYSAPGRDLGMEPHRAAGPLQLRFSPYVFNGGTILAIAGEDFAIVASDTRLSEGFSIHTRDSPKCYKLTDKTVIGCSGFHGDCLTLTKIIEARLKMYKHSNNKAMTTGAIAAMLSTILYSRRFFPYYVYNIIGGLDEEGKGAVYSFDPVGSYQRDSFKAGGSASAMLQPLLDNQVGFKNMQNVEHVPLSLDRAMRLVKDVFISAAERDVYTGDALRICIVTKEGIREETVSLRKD

[6] = molecular target: T1, Proteasome Macropain subunit MB1 (Homo sapiens); assay: Negative allosteric modulation of SDS-activated human erythrocytes 20S proteasome chymotrypsin like activity using Suc-LLVY-AMC as substrate measured every 2 mins up to 60 mins by fluorescence assay
How it was run: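 1.4 nM CP (0.001 mg/mL) in 50 mM Tris-HCl pH 8.0, activated with 0.005% SDS where stated, otherwise latent. Suc-LLVY-AMC at 100 μM final. AMC fluorescence read every 2 min up to 60 min at 37 °C. Activity relative to DMSO-treated enzyme, from at least three independent replicates. Peptide stocks 10 mM in DMSO.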

SMILES | Activity [1] | Activity [2] | Activity [3] | Activity [4] | Activity [5] | Activity [6]
CC(C)C[C@H](NC(=O)[C@H](Cc1ccc(O)cc1)NC(=O)[C@@H]1CCCN1C(=O)[C@@H]1CCCN1C(=O)[C@@H]1CCCN1C(=O)[C@@H]1CCCN1C(=O)[C@H](CCCNC(=N)N)NC(=O)[C@H](CCCNC(=N)N)NC(=O)[C@@H](N)CCCNC(=N)N)C(=O)N1CCC[C@H]1C(=O)N[C@@H](CCCNC(=N)N)C(=O)N[C@@H](Cc1c[nH]c2ccccc12)C(=O)NCC(=O)O (H-RRRPPPPYLPRWG-OH) | inactive | Active | – | – | – | –
CC(C)C[C@H](NC(=O)[C@H](Cc1ccc(O)cc1)NC(=O)[C@@H]1CCCN1C(=O)[C@@H]1CCCN1C(=O)[C@H](CCCNC(=N)N)NC(=O)[C@@H]1CCCN1C(=O)[C@H](CCCNC(=N)N)NC(=O)[C@H](CCCNC(=N)N)NC(=O)[C@@H](N)CCCNC(=N)N)C(=O)N1CCC[C@H]1C(=O)N[C@@H](CCCNC(=N)N)C(=O)N[C@@H](Cc1c[nH]c2ccccc12)C(=O)NCC(N)=O (H-RRRPRPPYLPRWG-NH2) | inactive | Active | inactive | Active | Active | –
CC(C)C[C@H](NC(=O)[C@H](Cc1ccc(O)cc1)NC(=O)[C@H](CCCNC(=N)N)NC(=O)[C@H](CCCNC(=N)N)NC(=O)[C@@H](N)CCCNC(=N)N)C(=O)N1CCC[C@H]1C(=O)N[C@@H](CCCNC(=N)N)C(=O)N[C@@H](Cc1c[nH]c2ccccc12)C(=O)NCC(=O)O (H-RRRYLPRWG-OH) | inactive | Active | inactive | Active | Active | Dose-dependent effect
N=C(N)NCCC[C@H](NC(=O)[C@H](CCCNC(=N)N)NC(=O)[C@@H](N)CCCNC(=N)N)C(=O)N[C@@H](Cc1ccc(O)cc1)C(=O)N1CCC[C@H]1C(=O)N[C@@H](CCCNC(=N)N)C(=O)N[C@@H](Cc1c[nH]c2ccccc12)C(=O)NCC(=O)O (H-RRRYPRWG-OH) | inactive | Active | inactive | Active | Active | –
